Laboratory results reported in ChEMBL document CHEMBL3120046, “Bis(ammonio)alkane-type agonists of muscarinic acetylcholine receptors: synthesis, in vitro functional characterization, and in vivo evaluation of their analgesic activity” (Eur J Med Chem, 2014).

Columns and labels:
Oryctolagus cuniculus [1] = species on record: Oryctolagus cuniculus; test: Antagonist activity at muscarinic M1 receptor in New Zealand rabbit vas deferens assessed as inhibition of electrically-induced response; format: tissue-based
[2] = target: T1, Muscarinic receptor 2 (Cavia porcellus) (UniProt Q8VH27); details: albino, Cardiac atrium
T1 sequence (whole entry): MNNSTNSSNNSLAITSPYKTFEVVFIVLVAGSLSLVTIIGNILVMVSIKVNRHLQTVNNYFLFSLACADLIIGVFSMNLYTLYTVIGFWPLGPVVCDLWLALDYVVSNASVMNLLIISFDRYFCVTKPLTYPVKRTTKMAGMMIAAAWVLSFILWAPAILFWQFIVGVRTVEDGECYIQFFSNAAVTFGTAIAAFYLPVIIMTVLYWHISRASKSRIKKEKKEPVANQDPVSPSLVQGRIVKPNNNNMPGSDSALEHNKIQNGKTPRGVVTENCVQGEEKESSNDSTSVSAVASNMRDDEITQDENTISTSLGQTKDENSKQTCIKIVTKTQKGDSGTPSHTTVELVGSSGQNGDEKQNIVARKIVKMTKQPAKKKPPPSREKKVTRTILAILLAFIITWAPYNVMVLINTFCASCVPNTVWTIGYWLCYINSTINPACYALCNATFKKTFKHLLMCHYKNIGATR

[3] = Inhibition of acetylcholinesterase in rat brain homogenate after 15 mins by Ellman assay relative to control; format: tissue-based
Procedure, shortened: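 Rat brain homogenate was incubated in 0.1 M phosphate buffer pH 8.0 with DTNB (5 mM) and test compound from 10 nM. Acetylthiocholine was added to start the reaction at 37 °C, and 4% formalin stopped it after 15 min. 5-Thio-2-nitrobenzoate was read at 412 nm. % inhibition was calculated versus control absorbance, reported as pIC50 and maximum % inhibition. Mean ± SEM, 4–6 experiments.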

Oryctolagus cuniculus [4] = species on record: Oryctolagus cuniculus; test: Intrinsic activity at muscarinic M1 receptor in New Zealand rabbit vas deferens assessed as stimulation of electrically-induced response relative to McN-A-343; format: tissue-based
Procedure, shortened: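 Cumulative agonist concentration-response curves (1 nM–30 µM) in isolated tissue, Krebs-Henseleit, carbogen, 37 °C, 1 g tension, isometric contraction. […] Curves repeated with atropine 0.1 µM and hexamethonium 100 µM. Mean ± SEM of 6–8 experiments.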

muscarinic receptor = muscarinic receptor (Cavia porcellus, UniProt H0W1Z3); test: Agonist activity at muscarinic M3 receptor in albino guinea pig ileum assessed as stimulation of electrically-induced response; format: tissue-based
Procedure, shortened: (§1)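 Tissues came from animals fasted 18 h and killed by CO2 inhalation. Cumulative agonist concentration-response curves started at 1 nM. […] Curves were repeated with atropine and hexamethonium present. pEC50 was derived by least-squares linear regression. Mean ± SEM of 6–8 experiments.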

Muscarinic receptor 2 = target: T2, Muscarinic receptor 2 (Cavia porcellus, UniProt Q8VH27); test: Agonist activity at muscarinic M2 receptor in albino guinea pig left atrium assessed as stimulation of electrically-induced response; design: species or system Cardiac atrium; procedure, shortened: as §1
T2 sequence (Q8VH27 whole entry): T1 sequence (whole entry)

Row | EC50 (muscarinic receptor) | EC50 (Muscarinic receptor 2) | SMILES | pKb (Oryctolagus cuniculus [1]) | pKb [2] | Imax [3] | Intrinsic activity (Oryctolagus cuniculus [4])
1 | – | – | CC(C)(CN1C(=O)c2cccc3cccc(c23)C1=O)C[N+](C)(C)CCCCCC[N+](C)(C)CCCN1C(=O)c2ccccc2C1=O | 6.24 | 6.57 | 69.5% | 0
2 | 1000 nM | 1410 nM | CC(C[N+](C)(C)C)OC(N)=O (stereo unspecified) [BETHANECHOL] | – | – | – | –
